Sampled rows, rich in hits. Any-hit rate of the full collection: about 9.6%.
L major viab: Leishmania major promastigote growth inhibition, primary screen; Leishmania major promastigotes, resazurin fluorescence viability; actives 9% (n = 200,000); inhibition, % at 10 µM; AID 1063, 2008; in the data active = inhibition above about 50%;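 also: promastigotes grown with compound for 44 hours at 28 °C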
APP 5UTR inh: inhibitors of APP translation via 5'UTR reporter, primary screen, APP 5'UTR luciferase, SH-SY5Y cells; SH-SY5Y APP 5'UTR-luciferase reporter, luminescence; inhibition, % at 2 µM; actives 0.82% (n = 190,000);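 active = inhibition above a set limit, derived from the sample mean plus 3 SD, cut at about 45% in these data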
MT stabilizer: microtubule stabilizers in HeLa cells, primary screen, imaging, high-content imaging; % tubulin-high responders, % at 10 µM; AID 2205, 2009; actives 0.83% (n = 200,000); HeLa tubulin immunostaining HCS, 24 h; share of cells brighter than vehicle mean+2SD;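 active = plate Z-score above 3 for both tubulin-high and condensed-nucleus cell shares, with cell loss under 80%, at 10 µM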;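 also: anti alpha tubulin signal scored within the nucleus-defined area of each cell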
b-catenin transl: modulators of beta-catenin nuclear translocation, primary screen, imaging, HeLa cells, immunofluorescence, high-content; nuclear translocation activity, % at 5 µM; actives 0.3% (n = 190,000); AID 1665, 2009;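 active = nuclear translocation activity above 50% at 5 µM, with a well cell count of 50 or more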;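 also: per-cell ratio of nuclear to cytoplasmic median beta-catenin stain intensity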
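Signal – beta-catenin immunofluorescence imaging with DAPI · Test system – human HeLa cell line · Dosing – 5 µM primary single dose, 0.1% DMSO, 0.02–20 µM confirmation series · Measure – % activation, nuclear-to-cytoplasmic median beta-catenin signal ratio per cell · Incubation – 24 h compound exposure at 37°C, 5% CO2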
BaF3 parental: parental Ba/F3 cell viability inhibition, counter-screen for JAK2V617F inhibitor project, murine pro-B, CellTiter-Glo luminescence. CellTiter-Glo ATP luminescence. inhibition, % at 5.6 µM. actives 1.1% (n = 220,000);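 active = inhibition above a per-campaign cutoff, the mean inhibition of all tested compounds plus 3 SD, cut at about 27% in these data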
Ba/F3 V617F tox: reduced viability of JAK2V617F-dependent Ba/F3 cells, primary screen, JAK2V617F inhibitor project, cell-based, Ba/F3 EpoR-JAK2V617F, luminescence | inhibition, % at 5.6 µM | ATP luminescence | actives 1.1% (n = 220,000) | AID 1446, 2008;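 active = inhibition above the campaign mean plus 3 SD over all tested compounds, cut at about 24% in these data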;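 also: cytokine-independent growth of Ba/F3 cells driven by EpoR plus mutant JAK2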
Hits are given with their value; – = inactive; · = not tested or not shown.

SMILES	L major viab	APP 5UTR inh	MT stabilizer	b-catenin transl	BaF3 parental	Ba/F3 V617F tox
N#C/C(=C\c1cccc(NC(=O)c2ccccc2Cl)c1)C(=O)NCCc1ccccc1	99	–	–	–	–	–
COc1cccc(-n2c(CN3CCN(c4ccccn4)CC3)nc3ccc([N+](=O)[O-])cc3c2=O)c1	–	–	–	–	–	–
CCCCN(CC)CCCNC(=S)Nc1ccc2nc(N3CCN(CC)CC3)cc(C)c2c1	96.4	–	–	–	–	–
CC(Cn1cnc2ccccc21)C(=O)O (centres undefined)	–	55.8	–	–	–	–
COC(=O)c1cc(Br)ccc1NC(=O)Nc1ccc(C)cc1	–	–	–	·	34.4	–
CCOC(=O)C1(Cc2ccccc2)CCN(Cc2ccc(COC)o2)CC1	–	–	–	–	–	–
O=C(C(NS(=O)(=O)c1cccs1)c1ccccc1)N1CCN(c2ccccc2F)CC1 (centres undefined)	–	–	–	–	–	–
Cc1cc(C)c2c(N)c(C(=O)NC3CCCC3)sc2n1	–	–	–	–	–	–
Cc1noc(/C=C/c2ccco2)c1S(=O)(=O)N1CCC(C(=O)N2CCc3ccccc3C2)CC1	73	–	–	–	–	–
CC1=C(C(=O)OCc2ccc3c(c2)OCO3)C(c2ccc(Cl)cc2)NC(=O)N1 (centres undefined)	–	78	16	–	76	74
CN(C)CCNC(=O)Cc1c(C(=O)O)n(C)c2ccccc12	93.9	–	–	–	–	–
CCOC(=O)COc1ccc(/C=C/[N+](=O)[O-])c(OCC(=O)OCC)c1	100.4	–	–	–	–	–
CCOc1cc(C(N)=O)cc(Br)c1OCc1ccccc1	100	–	–	–	–	–
CC1(C)Cc2c(sc3c2c2ncnn2c2nnc(SCC(=O)NCc4ccco4)n32)CO1	–	–	–	–	–	–
O=C(CN1CCN(Cc2ccccc2)CC1)Nc1ccc(Cl)cn1	53	–	–	·	–	–
Cc1ccc(NC(=S)NCCc2ccccc2)c(C)c1	80	–	–	·	–	–
Cc1ccccc1N(CC(=O)N/N=C/c1ccc(N(C)C)cc1)C(=O)c1ccccc1	98.6	–	–	–	–	–
C=CCOC(=O)C1=C(C)NC(SC)=C(C#N)C1c1cccs1 (centres undefined)	–	–	38	–	–	–
CCn1ccnc1CN(C)Cc1cn(-c2ccc(C)cc2)nc1-c1ccc(F)cc1	100.0	–	–	–	–	–
Cc1c(C(=O)N/N=C/c2ccccc2)[nH]c2ccc(Cl)cc12	–	52	–	56	–	–
O=C(CSc1nc2ccccc2s1)N/N=C/c1ccc(C(=O)O)cc1	–	–	–	–	–	–
CCOc1cc(CNCCN2CCOCC2)ccc1OCc1ccccc1Cl	98	–	–	–	–	–
CCCS(=O)(=O)c1nc(S(=O)(=O)c2ccc(C)cc2)c(NCCCN(C)C)s1	95	–	–	–	–	–
CC(=O)Nc1ccc(-c2csc(NCc3ccccc3)n2)cc1	60	–	–	–	–	–
Cc1cc(N2CCN(C)CC2)nc2ccc(NC(=S)N3CCN(c4ccccn4)CC3)cc12	95	–	–	–	–	–
SMILES	L major viab	APP 5UTR inh	MT stabilizer	b-catenin transl	BaF3 parental	Ba/F3 V617F tox
CCOCCCn1c(SCC(=O)Nc2ccc(C(N)=O)cc2)nc2ccccc2c1=O	–	–	–	·	–	–
COc1ccc(N2C(=O)c3ccccc3NC23C(=O)N(C)c2ccccc23)cc1 (centres undefined)	–	–	–	–	–	–
Cc1ccc(NC(=S)NC2CCN(Cc3ccccc3)CC2)c(C)c1	91	–	–	–	–	–
COc1ccc(C2NC(=S)NC(O)(C(F)(F)F)C2C(=O)c2cccs2)cc1 (centres undefined)	–	–	–	–	–	–
CC1(C)CC(=O)C(=Cc2cn(-c3ccccc3)nc2-c2ccc(Cl)cc2)C(=O)C1	69	–	–	–	–	–
CS(=O)(=O)N1CCN(c2c(Cl)cccc2[N+](=O)[O-])CC1	–	–	–	–	50.9	–
COc1ccc(N=N/C(=C\O)C(=O)c2cccs2)cc1	69	–	–	–	–	–
Cn1c(N)c(N2CCCCC2)c(=O)n(CC(=O)Nc2ccc(Cl)c(Cl)c2)c1=O	–	–	–	–	–	–
Cc1ccc(S(=O)(=O)N2CCN(CC(=O)N(CC(C)C)c3c(N)n(CC(C)C)c(=O)[nH]c3=O)CC2)c(C)c1	–	–	–	–	–	–
Cc1cccc(C)c1NC(=S)Nc1ccc(Cl)c(Cl)c1	55	–	–	–	–	–
COc1ccc(CN2CCNC(=O)C2CC(=O)NCCSc2nccn2C)c(OC)c1 (centres undefined)	–	–	–	–	–	–
CCOc1cc(/C=N/NC(=O)CN2CCOCC2)ccc1OCc1ccccc1	–	·	–	–	–	–
Cc1ccc(-n2c(=O)c3cc4c(=O)n(-c5ccc(C)c(C)c5)c(=O)c4c(C(=O)c4ccc(C(=O)O)cc4)c3c2=O)cc1C	·	·	·	–	–	–
OCCN1CCN(c2cc(C(F)(F)F)nc3c(F)cccc23)CC1	·	·	·	–	–	–
CCc1nc(C)cn1S(=O)(=O)c1cc(C)c(OC)cc1C	–	–	–	·	–	–
Cc1nn(Cc2ccccc2)c(Cl)c1C(=O)OCC(=O)NC(=O)NC12CC3CC(CC(C3)C1)C2	–	–	–	–	–	–
CCOc1ccccc1NC(=S)NCCCn1ccnc1	–	–	–	–	–	–
CS(=O)(=O)N(CC(=O)NCCSc1ccccn1)c1ccc(F)cc1	–	–	–	–	–	–
COn1c(-c2ccccc2)nc2ccc(Cl)cc21	–	·	–	–	–	–
OC(CSc1c(Cl)cccc1Cl)CN1CCN(c2ccc(F)cc2)CC1 (centres undefined)	63	–	–	–	–	–
O=C(c1cc(-c2ccncc2)nc2ccc(Cl)cc12)N1CCN(Cc2ccc3c(c2)OCO3)CC1	81	–	–	–	–	–
CCOC(=O)CC1C(=O)NCCN1Cc1cccs1 (centres undefined)	–	–	–	–	–	–
CCc1nc(C)cn1S(=O)(=O)c1cc(Cl)c(OC)cc1Cl	–	–	–	–	–	–
C#CCOc1nc2c(c(=O)n(C)c(=O)n2C)n1Cc1ccccc1	·	·	·	–	–	–
CCOC(=O)C1(Cc2ccccc2)CCCN(Cc2ccncc2)C1 (centres undefined)	–	–	·	–	–	–
CC1(C)CC(=NNC(=O)c2n[nH]c3c2CCC3)CC(C)(C)N1	–	82	–	–	–	–
COc1ccccc1C1(CCNC(C)c2cccs2)CCOC(C(C)C)C1 (centres undefined)	·	·	·	–	–	–
CCCC(=O)N1CCN(c2ccc(NC(=O)c3ccc([N+](=O)[O-])o3)cc2)CC1	100.5	70.1	–	–	45.0	90.2
CCO[C@H]1OC(C(=O)N2CCN(Cc3ccc4c(c3)OCO4)CC2)=C[C@@H](c2csc3ccccc23)[C@@H]1CCCO	74	–	–	–	–	–
CCOC(=O)N1CCC(N2C(=O)c3ccccc3C2Nc2cc(C(=O)OC)cc(C(=O)OC)c2)CC1 (centres undefined)	62	–	–	·	–	–
